Results from ChEMBL document CHEMBL4819098, “Novel 1,2,4-triazine-quinoline hybrids: The privileged scaffolds as potent multi-target inhibitors of LPS-induced inflammatory response via dual COX-2 and 15-LOX inhibition” (Eur J Med Chem, 2021).

Tests used:
[1] = target: T1, Prostaglandin G/H synthase 1 (Ovis aries, UniProt P05979); experiment: Inhibition of ovine COX-1 using arachidonic acid as substrate preincubated with enzyme for 5 mins followed by substrate addition by colorimetric analysis
T1 sequence (P05979 whole entry): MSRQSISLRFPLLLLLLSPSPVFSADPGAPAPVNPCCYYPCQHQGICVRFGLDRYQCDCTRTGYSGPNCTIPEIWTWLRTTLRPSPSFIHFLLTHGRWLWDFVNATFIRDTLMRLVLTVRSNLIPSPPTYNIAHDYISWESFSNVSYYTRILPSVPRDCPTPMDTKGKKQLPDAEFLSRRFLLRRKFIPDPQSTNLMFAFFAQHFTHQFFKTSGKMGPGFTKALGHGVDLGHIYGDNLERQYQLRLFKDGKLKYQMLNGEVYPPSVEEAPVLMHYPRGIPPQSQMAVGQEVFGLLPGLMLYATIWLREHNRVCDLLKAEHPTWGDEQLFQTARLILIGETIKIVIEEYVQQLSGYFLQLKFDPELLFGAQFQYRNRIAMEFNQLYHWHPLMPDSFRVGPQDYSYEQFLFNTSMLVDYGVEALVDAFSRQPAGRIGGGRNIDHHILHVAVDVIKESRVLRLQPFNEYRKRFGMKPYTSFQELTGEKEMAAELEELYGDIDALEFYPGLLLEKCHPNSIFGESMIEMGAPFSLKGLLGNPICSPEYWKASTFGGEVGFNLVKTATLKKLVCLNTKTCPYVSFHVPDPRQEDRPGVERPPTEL

[2] = target: T2, Prostaglandin G/H synthase 2 (Homo sapiens, UniProt P35354); experiment: Inhibition of human recombinant COX-2 using arachidonic acid as substrate preincubated with enzyme for 5 mins followed by substrate addition by colorimetric analysis
T2 sequence (P35354 whole entry): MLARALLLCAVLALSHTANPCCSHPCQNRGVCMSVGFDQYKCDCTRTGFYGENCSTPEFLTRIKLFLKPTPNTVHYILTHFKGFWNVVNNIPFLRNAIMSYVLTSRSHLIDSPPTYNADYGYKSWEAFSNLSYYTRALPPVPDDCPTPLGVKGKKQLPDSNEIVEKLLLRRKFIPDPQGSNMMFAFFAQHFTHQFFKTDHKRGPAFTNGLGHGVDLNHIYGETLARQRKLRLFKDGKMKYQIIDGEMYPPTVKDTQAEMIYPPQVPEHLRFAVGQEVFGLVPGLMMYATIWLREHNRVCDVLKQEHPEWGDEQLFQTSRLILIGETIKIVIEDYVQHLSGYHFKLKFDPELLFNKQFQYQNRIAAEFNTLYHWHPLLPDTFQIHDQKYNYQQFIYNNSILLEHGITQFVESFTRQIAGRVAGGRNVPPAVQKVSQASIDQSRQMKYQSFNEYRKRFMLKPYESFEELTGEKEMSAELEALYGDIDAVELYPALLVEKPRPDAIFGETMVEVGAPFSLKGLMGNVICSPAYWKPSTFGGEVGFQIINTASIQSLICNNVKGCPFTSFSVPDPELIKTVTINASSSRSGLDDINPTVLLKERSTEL

[3] = Selectivity index, ratio of IC50 for ovine COX-1 to IC50 for human recombinant COX-2
Summary of the method: (§1)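 Enzyme kit assay with ovine COX-1 and human recombinant COX-2. IC50 determined from three replicates. Selectivity index taken as IC50(COX-1)/IC50(COX-2).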

[4] = Inhibition of soybean 15-LOX using arachidonic acid or linolenic acid as substrate in presence of hydrogen peroxide incubated for 5 mins by colorimetric analysis; design: species or system Glycine max
RAW264.7 [5] = experiment: Inhibition of LPS-induced NO production in mouse RAW264.7 cells preincubated for 2 hrs followed by LPS stimulation and measured after 20 hrs by DAF-FM based fluorescence analysis; format: functional, cell-based
RAW264.7 [6] = experiment: Antioxidant activity in mouse RAW264.7 cells assessed as inhibition of LPS-induced intracellular ROS production preincubated for 2 hrs followed by LPS stimulation and measured after 20 hrs by DCFH-DA staining based fluorescence analysis; format: functional, cell-based
RAW264.7 [7] = experiment: Inhibition of LPS-induced 15(S)-HETE production in mouse RAW264.7 cells preincubated for 2 hrs followed by LPS stimulation and measured after 20 hrs by ELISA; format: functional, cell-based
[8] = target: T3, Prostaglandin G/H synthase 2 (Homo sapiens) (UniProt P35354); experiment: Potency index, ratio of diclofenac sodium IC50 to test compound IC50 for human recombinant COX-2 using arachidonic acid as substrate preincubated with enzyme for 5 mins followed by substrate addition by colorimetric analysis
T3 sequence (whole entry): T2 sequence (P35354 whole entry)

RAW264.7 [9] = experiment: Potency index, ratio of celecoxib IC50 to test compound IC50 for inhibition of LPS-induced NO production in mouse RAW264.7 cells preincubated for 2 hrs followed by LPS stimulation and measured after 20 hrs by DAF-FM based fluorescence analysis; format: functional; conditions: time 22 hrs
RAW264.7 [10] = experiment: Potency index, ratio of diclofenac sodium IC50 to test compound IC50 for inhibition of LPS-induced NO production in mouse RAW264.7 cells preincubated for 2 hrs followed by LPS stimulation and measured after 20 hrs by DAF-FM based fluorescence analysis; format: functional; conditions: time 22 hrs
RAW264.7 [11] = experiment: Cytotoxicity against mouse RAW264.7 cells assessed as reduction in cell viability by MTS assay; format: cell-based
Summary of the method: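 RAW 264.7 macrophage viability at the tested concentrations measured by MTS assay.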

[12] = Inhibition of soybean 15-LOX; design: species or system Glycine max
Summary of the method: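 Soybean 15-LOX run with a lipoxygenase inhibitor screening kit according to the manufacturer's instructions. IC50 values reported.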

[13] = target: T1, Prostaglandin G/H synthase 1; experiment: Inhibition of ovine COX-1; summary of the method: as §1
[14] = target: T2, Prostaglandin G/H synthase 2; experiment: Inhibition of human recombinant COX-2; summary of the method: as §1
RAW264.7 [15] = experiment: Inhibition of LPS-induced TNFalpha production in mouse RAW264.7 cells preincubated for 2 hrs followed by LPS stimulation and measured after 20 hrs by ELISA; format: functional, cell-based
RAW264.7 [16] = experiment: Inhibition of LPS-induced IL-6 production in mouse RAW264.7 cells preincubated for 2 hrs followed by LPS stimulation and measured after 20 hrs by ELISA; format: functional, cell-based
RAW264.7 [17] = experiment: Potency index, ratio of celecoxib IC50 to test compound IC50 for inhibition of LPS-induced IL-6 production in mouse RAW264.7 cells preincubated for 2 hrs followed by LPS stimulation and measured after 20 hrs by ELISA; format: functional; conditions: time 22 hrs
RAW264.7 [18] = experiment: Potency index, ratio of diclofenac sodium IC50 to test compound IC50 for inhibition of LPS-induced IL-6 production in mouse RAW264.7 cells preincubated for 2 hrs followed by LPS stimulation and measured after 20 hrs by ELISA; format: functional; conditions: time 22 hrs
RAW264.7 [19] = experiment: Potency index, ratio of celecoxib IC50 to test compound IC50 for inhibition of LPS-induced TNFalpha production in mouse RAW264.7 cells preincubated for 2 hrs followed by LPS stimulation and measured after 20 hrs by ELISA; format: functional; conditions: time 22 hrs
RAW264.7 [20] = experiment: Potency index, ratio of diclofenac sodium IC50 to test compound IC50 for inhibition of LPS-induced TNFalpha production in mouse RAW264.7 cells preincubated for 2 hrs followed by LPS stimulation and measured after 20 hrs by ELISA; format: functional; conditions: time 22 hrs
RAW264.7 [21] = experiment: Cytotoxicity against mouse RAW264.7 cells assessed as reduction in cell viability at 50 uM by MTS assay; format: cell-based; conditions: raw264.7, 50 µM

Row | SMILES | IC50 [1] | IC50 [2] | Ratio IC50 [3] | IC50 [4] | IC50 (RAW264.7 [5]) | IC50 (RAW264.7 [6]) | IC50 (RAW264.7 [7]) | Ratio IC50 [8] | IC50 (RAW264.7 [15]) | IC50 (RAW264.7 [16]) | Activity (RAW264.7 [11]) | Ratio IC50 (RAW264.7 [17]) | also measured
1 | COc1cc(Cc2n[nH]c(=S)n(/N=C/c3cc4cc(C)ccc4nc3O)c2=O)cc(OC)c1OC | 11.5 µM | 0.065 µM | 177 | 2.06 µM | 6.34 µM | 6.67 µM | 8.86 µM | 12.9 | – | – | Non-Toxic | – | Ratio IC50 (RAW264.7 [9]): 3; Ratio IC50 (RAW264.7 [10]): 6
2 | COc1ccc(/C=C\C(=O)c2cc(-n3cc(CN4C(=O)C(=O)c5ccccc54)nn3)ccc2O)cc1 | – | – | – | – | – | – | – | – | – | – | – | – | IC50 [12]: 1.95 µM; IC50 [13]: 13.3 µM; IC50 [14]: 0.037 µM
3 | COc1ccc2cc(/C=N/n3c(=S)[nH]nc(Cc4cc(OC)c(OC)c(OC)c4)c3=O)c(O)nc2c1 | 9.7 µM | 0.097 µM | – | 2.18 µM | > 50 µM | 4.52 µM | 18.6 µM | 8.7 | 2.61 µM | 5.54 µM | Non-Toxic | 2 | Ratio IC50 (RAW264.7 [18]): 2.3
4 | COc1cc(Cc2n[nH]c(=S)n(/N=C/c3cc4cccc(C)c4nc3Cl)c2=O)cc(OC)c1OC | 8.3 µM | 0.16 µM | 51.9 | 1.86 µM | 25.8 µM | – | 1.46 µM | 5.3 | 0.4 µM | 3.99 µM | Non-Toxic | 2.8 | Ratio IC50 (RAW264.7 [19]): 25; Ratio IC50 (RAW264.7 [20]): 25; Ratio IC50 (RAW264.7 [18]): 3.2
5 | O=C1N/C(=N\c2nnc(-c3ccc(O)cc3)s2)S/C1=C\c1ccccc1 | – | – | – | – | – | – | – | – | – | – | – | – | IC50 [12]: 5.74 µM; IC50 [13]: 4.66 µM; IC50 [14]: 0.085 µM
6 | COc1ccc2cc(/C=N/n3c(=S)[nH]nc(Cc4ccccc4)c3=O)c(O)nc2c1 | 10.2 µM | 0.073 µM | 140 | 2.32 µM | 16.1 µM | 3.78 µM | 3.6 µM | 11.5 | 8.41 µM | 7.36 µM | Non-Toxic | 1.5 | Activity (RAW264.7 [21]): Toxic
7 | COc1ccc2nc(O)c(/C=N/n3c(=S)[nH]nc(Cc4cc(OC)c(OC)c(OC)c4)c3=O)cc2c1 | 11.8 µM | 0.06 µM | 197 | 2.57 µM | > 50 µM | > 50 µM | > 50 µM | 14 | > 50 µM | > 50 µM | Non-Toxic | – | –
8 | COc1cc(Cc2n[nH]c(=S)n(/N=C/c3cc4ccc(OCc5ccccc5)cc4nc3Cl)c2=O)cc(OC)c1OC | 7.7 µM | 0.12 µM | 64.2 | 3.39 µM | 6.76 µM | 4.36 µM | 2.03 µM | 7 | 16 µM | 6.11 µM | Non-Toxic | 1.8 | Ratio IC50 (RAW264.7 [9]): 3; Ratio IC50 (RAW264.7 [10]): 6; Activity (RAW264.7 [21]): Toxic; Ratio IC50 (RAW264.7 [18]): 2.1
9 | O=c1c(Cc2ccccc2)n[nH]c(=S)n1/N=C/c1cc2ccccc2nc1O | 11.3 µM | 0.054 µM | 209 | 2.12 µM | > 50 µM | > 50 µM | > 50 µM | 15.6 | > 50 µM | > 50 µM | Non-Toxic | – | –

Now from value to compound, other results behind:

Row | IC50 [1] | IC50 [2] | Ratio IC50 [3] | IC50 [4] | IC50 (RAW264.7 [5]) | IC50 (RAW264.7 [6]) | IC50 (RAW264.7 [7]) | Ratio IC50 [8] | IC50 (RAW264.7 [15]) | IC50 (RAW264.7 [16]) | SMILES | Activity (RAW264.7 [11]) | Ratio IC50 (RAW264.7 [17]) | also measured
10 | 6.6 µM | 0.32 µM | 20.6 | 3.49 µM | > 50 µM | 1.91 µM | 0.42 µM | 2.6 | 34.6 µM | 12.9 µM | CC(C)Oc1ccc2nc(O)c(/C=N/n3c(=S)[nH]nc(Cc4ccccc4)c3=O)cc2c1 | Non-Toxic | – | –
11 | 10.3 µM | 0.085 µM | 121 | 1.97 µM | > 50 µM | > 50 µM | > 50 µM | – | > 50 µM | > 50 µM | COc1cc(Cc2n[nH]c(=S)n(/N=C/c3cc4cc(C)ccc4nc3O)c2=O)ccc1O | Non-Toxic | – | –
12 | 9 µM | 0.11 µM | 81.8 | 2.38 µM | 36.8 µM | 10.9 µM | 7.13 µM | 7.6 | 3.4 µM | 11.8 µM | Cc1ccc2nc(O)c(/C=N/n3c(=S)[nH]nc(Cc4cccs4)c3=O)cc2c1 | Non-Toxic | – | –
13 | 11.1 µM | 0.079 µM | 140 | 2.13 µM | 9.37 µM | > 50 µM | > 50 µM | – | > 50 µM | > 50 µM | O=c1c(Cc2cccs2)n[nH]c(=S)n1/N=C/c1cc2ccccc2nc1O | Non-Toxic | – | –
14 | 5.9 µM | 0.28 µM | 21.1 | 2.66 µM | 33.5 µM | 7.31 µM | 21.3 µM | 3 | 30.3 µM | 13.5 µM | Cc1ccc2nc(O)c(/C=N/n3c(=S)[nH]nc(Cc4ccccc4)c3=O)cc2c1 | Non-Toxic | – | –
15 | 10.5 µM | 0.068 µM | 154 | 1.97 µM | 6.93 µM | 3.95 µM | 3.91 µM | 12.4 | > 50 µM | 5.98 µM | COc1ccc2nc(O)c(/C=N/n3c(=S)[nH]nc(Cc4ccccc4)c3=O)cc2c1 | Non-Toxic | 1.9 | Ratio IC50 (RAW264.7 [9]): 3; Ratio IC50 (RAW264.7 [10]): 6; Ratio IC50 (RAW264.7 [18]): 2.2
